Results as given in ChEMBL document CHEMBL1938242, “In vivo evaluation of oral anti-tumoral effect of 3,4-dihydroquinazoline derivative on solid tumor” (Bioorg Med Chem Lett, 2012).
Calls of active or inactive are those of the source. No cut-off for these calls is given here.

Experiments:
Mus musculus [1] = experiment: Antinociceptive activity in po dosed mouse assessed as time of latency at 100 mg/kg, po administered 1 hr before hot plate test; assay type: functional, organism-based; design: dose 100 mg/kg
A549 [2] = experiment: Antitumor activity against human A549 cells xenografted in athymic nu/nu BALB/c mouse assessed as tumor growth inhibition at 10 mg/kg, ip administered twice per week for consecutive 39 days; assay type: functional; conditions: 936 h, route intraperitoneal, read-out: GI
Summary of the method: (§1)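 A549 s.c. flank xenografts (5 × 10⁶ cells) in BALB/c nu/nu mice, n = 5. From day 8, given 10 mg/kg ip in ethanol:Cremophor EL:water 1:1:18, twice weekly for 39 days. Excised tumors weighed at the end. Inhibition % = 100 × (C − T)/C using mean tumor weights versus vehicle. Mean ± SE.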

A549 [3] = experiment: Antitumor activity against human A549 cells xenografted in athymic nu/nu BALB/c mouse assessed as decrease in tumor weight at 10 mg/kg, ip administered twice per week for consecutive 39 days (reference value: 0.358 +/- 0.052 g); assay type: functional; conditions: route intraperitoneal; summary of the method: as §1
Mus musculus [4] = experiment: Toxicity in athymic nu/nu BALB/c mouse bearing human A549 cells assessed as change in total body weight at 10 mg/kg, ip administered twice per week for consecutive 39 days; assay type: organism-based; design: dose 10 mg/kg, route intraperitoneal; conditions: in vivo, 936 h
Summary of the method: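 Mice bearing A549 s.c. flank xenografts, n = 5 per group, given 10 mg/kg ip in ethanol:Cremophor EL:water 1:1:18, twice weekly over 39 days starting day 8. Total body weights tracked through the study and compared with vehicle control. Mean ± SE.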

A549 [5] = experiment: Antitumor activity against human A549 cells xenografted in athymic nu/nu BALB/c mouse assessed as decrease in tumor volume at 10 mg/kg, ip administered twice per week for consecutive 39 days (reference value: 224.40 +/- 60.34 mm3); assay type: functional; conditions: route intraperitoneal
A549 [6] = experiment: Antitumor activity against human A549 cells xenografted in athymic nu/nu BALB/c mouse assessed as decrease in tumor volume at 5 mg/kg, po administered 5 times weekly for consecutive 39 days relative to paclitaxel; assay type: functional
Summary of the method: (§2)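 A549 cells (5 × 10⁶) injected s.c. into the left flank of BALB/c nu/nu mice, n = 5 per group. At day 8 (nodules ca. 3 mm³), oral dosing at 1 or 5 mg/kg in ethanol:Cremophor EL:water 1:1:18, five times weekly for 39 days. Caliper measurement weekly; volume from length, width and height. Mean ± SE; Dunnett's test versus vehicle.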

A549 [7] = experiment: Antitumor activity against human A549 cells xenografted in athymic nu/nu BALB/c mouse assessed as decrease in tumor weight at 1 mg/kg, po administered 5 times weekly for consecutive 39 days (reference value: 0.358 +/- 0.052 g); assay type: functional
[8] = target: Voltage-dependent N-type calcium channel subunit alpha-1B (Homo sapiens, UniProt Q00975); experiment: Inhibition of N-type calcium channel alpha 1 B
Mus musculus [9] = experiment: Antinociceptive activity in po dosed mouse assessed as inhibition of acetic acid-induced writhing measured every 5 mins for 20 mins pretreated 1 hr before acetic acid challenge; assay type: functional, organism-based
Summary of the method: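 Mice (n = 7 per group) given 10 or 50 mg/kg orally; 1 h later injected ip with 0.7% (v/v) acetic acid, 10 mL/kg. After a 5-min delay, writhes counted for 20 min. Comparison with vehicle controls by Dunnett's test; mean ± S.D.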

A549 [10] = experiment: Antitumor activity against human A549 cells xenografted in athymic nu/nu BALB/c mouse assessed as tumor growth inhibition at 5 mg/kg, po administered 5 times weekly for consecutive 39 days; assay type: functional; conditions: A549, 936 h, read-out: GI
A549 [11] = experiment: Antitumor activity against human A549 cells xenografted in po dosed athymic nu/nu BALB/c mouse assessed as decrease in tumor volume administered 5 times weekly for consecutive 39 days; assay type: functional, organism-based; summary of the method: as §2
Mus musculus [12] = experiment: Toxicity in athymic nu/nu BALB/c mouse bearing human A549 cells assessed as change in total body weight at 1 to 5 mg/kg, po administered 5 times weekly for consecutive 39 days; assay type: organism-based; design: dose 1-5 mg/kg, route oral; conditions: in vivo, 936 h
Summary of the method: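 A549 cells (5 × 10⁶ cells/mL) were injected s.c. into the left flank of BALB/c nu/nu nude mice. After 8 days, once nodules were visible (ca. 3 mm³), mice got oral doses in ethanol:Cremophor EL:distilled water (1:1:18) five times per week for 39 days, with vehicle-only controls (n = 5/group). Total body weights were followed over the period (mean ± SE; Dunnett's test versus control).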

Mus musculus [13] = experiment: Toxicity in athymic nu/nu BALB/c mouse bearing human A549 cells assessed as decrease in body weight at 5 mg/kg, po administered 5 times weekly for consecutive 39 days measured on day 19 to 22 post dosing; conditions: in vivo, 936 h
A549 [14] = experiment: Antitumor activity against human A549 cells xenografted in athymic nu/nu BALB/c mouse assessed as decrease in tumor volume at 1 mg/kg, po administered 5 times weekly for consecutive 39 days (reference value: 224.40 +/- 60.34 mm3); assay type: functional; summary of the method: as §2
Mus musculus [15] = experiment: Antinociceptive activity in po dosed mouse assessed as time of latency at 10 or 50 mg/kg, po administered 1 hr before hot plate test; assay type: functional, organism-based; design: dose 50 mg/kg
Summary of the method: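 Mice (n = 10 per group) given 10 or 50 mg/kg orally; 1 h later placed on a hot plate at 55 ± 0.5 °C. Latency recorded at 0 and 30 min. Comparison with vehicle control by Dunnett's test; mean ± S.D.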

A549 [16] = experiment: Antitumor activity against human A549 cells xenografted in athymic nu/nu BALB/c mouse assessed as decrease in tumor weight at 5 mg/kg, po administered 5 times weekly for consecutive 39 days (reference value: 0.358 +/- 0.052 g); assay type: functional
A549 [17] = experiment: Antitumor activity against human A549 cells xenografted in athymic nu/nu BALB/c mouse assessed as decrease in tumor volume at 5 mg/kg, po administered 5 times weekly for consecutive 39 days (reference value: 224.40 +/- 60.34 mm3); assay type: functional; summary of the method: as §2
A549 [18] = experiment: Antitumor activity against human A549 cells xenografted in athymic nu/nu BALB/c mouse assessed as tumor growth inhibition at 1 mg/kg, po administered 5 times weekly for consecutive 39 days; assay type: functional; conditions: A549, 936 h, read-out: GI

Sequence of Voltage-dependent N-type calcium channel subunit alpha-1B (Q00975 whole entry): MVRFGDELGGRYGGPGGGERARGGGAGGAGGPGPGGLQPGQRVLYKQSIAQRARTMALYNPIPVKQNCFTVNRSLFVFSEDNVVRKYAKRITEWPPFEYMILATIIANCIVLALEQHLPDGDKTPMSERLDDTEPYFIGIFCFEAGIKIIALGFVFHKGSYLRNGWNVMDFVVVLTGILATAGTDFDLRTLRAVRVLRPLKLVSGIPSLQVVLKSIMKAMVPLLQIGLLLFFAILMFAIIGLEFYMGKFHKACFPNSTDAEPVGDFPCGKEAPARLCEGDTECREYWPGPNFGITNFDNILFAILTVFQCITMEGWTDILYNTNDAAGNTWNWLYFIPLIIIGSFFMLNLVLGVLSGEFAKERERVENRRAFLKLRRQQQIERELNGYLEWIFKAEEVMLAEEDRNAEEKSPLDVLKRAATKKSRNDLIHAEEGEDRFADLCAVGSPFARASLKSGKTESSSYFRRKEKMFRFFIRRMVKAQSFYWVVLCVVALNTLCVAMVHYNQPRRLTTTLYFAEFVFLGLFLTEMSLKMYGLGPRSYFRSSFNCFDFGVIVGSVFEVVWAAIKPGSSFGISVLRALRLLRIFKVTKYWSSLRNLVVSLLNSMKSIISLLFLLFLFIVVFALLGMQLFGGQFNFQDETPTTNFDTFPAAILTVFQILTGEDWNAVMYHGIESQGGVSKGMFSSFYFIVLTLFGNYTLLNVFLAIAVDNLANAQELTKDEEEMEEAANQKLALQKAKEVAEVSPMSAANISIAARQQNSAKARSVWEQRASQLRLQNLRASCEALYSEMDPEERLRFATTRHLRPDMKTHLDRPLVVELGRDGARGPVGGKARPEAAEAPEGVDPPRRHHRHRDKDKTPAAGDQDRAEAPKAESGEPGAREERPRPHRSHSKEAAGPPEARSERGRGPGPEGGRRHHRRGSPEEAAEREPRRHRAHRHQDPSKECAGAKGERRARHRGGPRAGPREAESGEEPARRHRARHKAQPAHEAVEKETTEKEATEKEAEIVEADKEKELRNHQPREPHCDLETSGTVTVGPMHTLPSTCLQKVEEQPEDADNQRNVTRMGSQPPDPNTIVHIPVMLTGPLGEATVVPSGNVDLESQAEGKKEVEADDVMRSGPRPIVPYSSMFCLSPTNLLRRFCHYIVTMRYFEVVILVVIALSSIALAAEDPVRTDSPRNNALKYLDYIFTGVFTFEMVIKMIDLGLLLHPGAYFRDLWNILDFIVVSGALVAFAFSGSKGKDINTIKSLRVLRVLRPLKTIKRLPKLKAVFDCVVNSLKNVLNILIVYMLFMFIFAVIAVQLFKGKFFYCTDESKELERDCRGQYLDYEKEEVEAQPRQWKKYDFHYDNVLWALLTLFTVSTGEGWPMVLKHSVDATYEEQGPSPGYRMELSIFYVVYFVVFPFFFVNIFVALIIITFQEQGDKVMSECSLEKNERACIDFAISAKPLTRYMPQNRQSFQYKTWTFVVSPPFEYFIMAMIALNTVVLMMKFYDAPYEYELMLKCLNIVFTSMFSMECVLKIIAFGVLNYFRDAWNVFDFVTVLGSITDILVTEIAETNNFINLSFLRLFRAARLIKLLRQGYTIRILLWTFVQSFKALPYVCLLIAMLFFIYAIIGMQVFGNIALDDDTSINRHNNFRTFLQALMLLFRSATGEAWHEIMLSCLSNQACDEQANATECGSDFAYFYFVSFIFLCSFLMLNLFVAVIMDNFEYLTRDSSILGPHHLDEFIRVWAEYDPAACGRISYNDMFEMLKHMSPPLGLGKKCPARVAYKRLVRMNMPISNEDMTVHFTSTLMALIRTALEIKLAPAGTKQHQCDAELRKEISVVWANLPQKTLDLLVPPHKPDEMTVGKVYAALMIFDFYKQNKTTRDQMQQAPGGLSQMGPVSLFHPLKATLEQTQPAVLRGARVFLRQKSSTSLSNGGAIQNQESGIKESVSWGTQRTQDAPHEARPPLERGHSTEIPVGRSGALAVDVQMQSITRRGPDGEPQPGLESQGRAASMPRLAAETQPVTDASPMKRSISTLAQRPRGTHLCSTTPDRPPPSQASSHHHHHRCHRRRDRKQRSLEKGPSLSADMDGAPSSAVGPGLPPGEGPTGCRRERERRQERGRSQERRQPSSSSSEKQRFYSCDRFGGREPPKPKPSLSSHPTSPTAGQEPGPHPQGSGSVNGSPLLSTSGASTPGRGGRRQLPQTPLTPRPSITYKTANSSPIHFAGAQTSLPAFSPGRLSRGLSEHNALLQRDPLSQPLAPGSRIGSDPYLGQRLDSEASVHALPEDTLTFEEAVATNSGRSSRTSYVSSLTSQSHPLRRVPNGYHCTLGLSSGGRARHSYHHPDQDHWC

Structure (SMILES): CC(C)Cc1ccc(C(C)C(=O)O)cc1 (stereo not drawn)
- Activity (Mus musculus [1]): Active

Structure (SMILES): CC(=O)O[C@H]1C(=O)[C@@]2(C)[C@H]([C@H](OC(=O)c3ccccc3)[C@]3(O)C[C@H](OC(=O)[C@H](O)[C@@H](NC(=O)c4ccccc4)c4ccccc4)C(C)=C1C3(C)C)[C@]1(OC(C)=O)CO[C@@H]1C[C@@H]2O [PACLITAXEL]
- inhibition in vivo at 10 mg/kg (A549 [2]): 53%
- Activity (A549 [3]): 0.17 g
- Activity (Mus musculus [4]): Non-toxic
- Activity (A549 [5]): 22.9 mm3

Structure (SMILES): CN(C)CCCCCN(C)C1=Nc2ccccc2C(CC(=O)NCc2ccccc2)N1c1ccc(-c2ccccc2)cc1.Cl.Cl (stereo not drawn)
- fold change (FC) (A549 [6]): 3
- Activity (A549 [7]): 0.142 g
- IC50 [8]: 4.9 µM
- Activity (Mus musculus [9]): Dose-dependent effect
- inhibition in vivo at 5 mg/kg (A549 [10]): 67%
- Activity (A549 [11]): Dose-dependent effect
- Activity (Mus musculus [12]): Non-toxic
- Activity (Mus musculus [13]): Toxic
- Activity (A549 [14]): 27.05 mm3
- Activity (Mus musculus [15]): inactive
- Activity (A549 [16]): 0.12 g
- Activity (A549 [17]): 7.9 mm3
- inhibition in vivo at 1 mg/kg (A549 [18]): 60%
